# Screening data deposited in PubChem BioAssay by Broad Institute.
# E-sel inducer = induces E-selectin expression in human endothelial cells. P16581. HUVEC E-selectin immunofluorescence imaging; normalized: neutral wells 0, TNF-alpha wells 100. activation, % at 7.58 µM. hit rate 0.37% among 260,000. AID 686992;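 active means mean E-selectin-positive cell signal at least 10% of the positive control, reached in at least 60% of replicates, without over 20% cell loss; inconclusive means no rule given, readout overlaps actives, possibly toxicity-flagged; inactive means the rest, including those meeting only one limit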
# Target sequence (P16581 whole entry, looked up): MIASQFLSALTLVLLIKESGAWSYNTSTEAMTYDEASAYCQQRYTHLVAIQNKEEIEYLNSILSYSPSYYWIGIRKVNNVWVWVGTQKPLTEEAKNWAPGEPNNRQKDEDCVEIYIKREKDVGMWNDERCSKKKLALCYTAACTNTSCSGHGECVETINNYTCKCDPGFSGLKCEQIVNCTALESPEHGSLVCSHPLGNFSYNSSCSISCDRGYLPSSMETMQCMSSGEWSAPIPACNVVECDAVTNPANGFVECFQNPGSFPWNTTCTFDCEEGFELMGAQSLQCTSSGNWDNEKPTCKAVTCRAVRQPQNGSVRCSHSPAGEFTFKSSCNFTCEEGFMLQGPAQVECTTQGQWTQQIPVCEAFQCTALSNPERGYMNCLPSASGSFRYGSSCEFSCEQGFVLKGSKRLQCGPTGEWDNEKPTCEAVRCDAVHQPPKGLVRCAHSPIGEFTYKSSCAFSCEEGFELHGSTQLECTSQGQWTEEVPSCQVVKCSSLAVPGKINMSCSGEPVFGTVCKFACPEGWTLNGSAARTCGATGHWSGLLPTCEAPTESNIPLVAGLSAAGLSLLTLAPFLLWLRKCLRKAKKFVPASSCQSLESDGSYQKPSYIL
#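 Read-out: % PE-positive cells | Test system: HUVEC | Doses: One compound dose added by pin transfer | Buffer or medium: EGM-2 over gelatin coat | Signal: Immunofluorescence imaging | Benchmarks: TNF-alpha, DMSO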
# S100A4 inh HTS = S100A4-myosin IIA interaction inhibition. P26447. S100A4/TAMRA-MyoIIA peptide fluorescence polarization. inhibition, % at 10.7 µM. hit rate 0.14% among 360,000. AID 652163;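 active means mean inhibition of at least 70% across replicates, with every replicate also reaching that level; inconclusive means mean inhibition reaches 70% but some replicates fall short; inactive means mean inhibition below 70%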
#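 Material: S100A4 monomer (human). Medium: Calcium-containing HEPES buffer, pH 7.2. Probe or stimulus: labelled myosin peptide probe, 5 nM. Compound dosing: one concentration per compound. Timing: polarization read 5 min after assay mix addition, stable 5–60 min. Benchmarks: DMSO as neutral control, TFP as positive control.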
# CFTR F508del cor = correctors of CFTR F508del function in bronchial epithelial cells; CFBE cells, YFP halide quenching; stimulated with forskolin plus potentiator P3; % fluorescence drop versus neutral controls; activity (quench increase), % at 7.58 µM; hit rate 0.36% among 350,000;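 active means mean added fluorescence quench of at least 8% versus neutral control, with both replicates also reaching 8%; inconclusive means only one of the mean or replicate conditions met; inactive means mean below 8% and not both replicates reaching 8%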;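 further: cells transiently co-express mutant CFTR-F508del with the halide-sensitive YFP; corrector assay measuring rescue of mutant channel to the surface after 24 h compound exposure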
# HIV Env fusion = inhibitors of HIV Env-mediated cell fusion; HeLa-JRFL Env/CEM21 cell fusion, luciferase; inhibition, % at 12.3 µM; hit rate 1.1% among 360,000; AID 651610;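 active means mean replicate inhibition score of at least 50 and every replicate individually at or above 50; inconclusive means only one of the two criteria met; inactive means mean below 50 and not all replicates reaching 50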;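 further: 0% = plate neutral controls and 100% = maraviroc near 300 nM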
# FGF22 binding = FGF22 (human) thermal shift binding | recombinant FGF22 thermal shift, SYPRO orange fluorescence; percent of sucrose octasulfate shift, DMSO zero | activity (Tm shift, normalised), % at 9.99 µM | hit rate 1.5% among 340,000 | AID 651658;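 active means mean Tm shift, scaled 0 neutral to 100 positive control, at about 1.3% or above, every replicate too, limit read from the data; inconclusive means no clear call, values can overlap the other calls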
# Active calls of the source: *; ? = inconclusive; nt = no result given; [ ] = remark or other dose. Rows were chosen to be rich in hits. Some 2.7% of all compounds tested hit in one or more screens of this group.
SMILES,E-sel inducer,S100A4 inh HTS,CFTR F508del cor,HIV Env fusion,FGF22 binding
CC(C)NC(=O)N[C@@H]1CC[C@H](CCNS(=O)(=O)c2ccc(Cl)cc2)O[C@@H]1CO,0,-2,0,-9[16.7 µM],0
C[C@H](CO)N1C[C@H](C)[C@@H](CN(C)S(=O)(=O)c2cn(C)cn2)Oc2ccc(NC(=O)C3CCCCC3)cc2CC1=O,0,15,-1,-13[16.7 µM],0
COc1ccccc1C#Cc1ccc2c(c1)O[C@H](CN(C)Cc1cccnc1)[C@H](C)CN([C@@H](C)CO)S2(=O)=O,0,2,8.2*,nt,0
Cc1cccc(-n2ncc3c2CCCC3NC(=O)c2ccncc2)c1C (stereo not given),0,-1,-3,61*,1
COc1cccc(/C=C/C(=O)OCC(=O)NC2CCCCCCC2)c1,0,-6,2,0,26*
C[C@@H]1CN([C@@H](C)CO)C(=O)c2cc(NS(=O)(=O)c3ccccc3)ccc2O[C@H]1CN(C)Cc1ccc(Oc2ccccc2)cc1,1,nt,-1,94*[16.7 µM],nt
COc1cccc(C(C)(O)c2nc(-c3ccc(S(C)(=O)=O)cc3)cs2)c1 (stereo not given),0,1,-1,64*,0
COc1ccccc1/C=N\NC(=O)c1ccc(COc2ccc(C)c(C)c2)o1,48*,-11,2,-18,0
O=C(COc1cccc2ccccc12)N/N=C/c1ccncc1,nt,-43,2,6,43*
Cc1cccc(C(=O)OC2CCN(C)CC2)c1,nt,8,nt,-11,0
N#CCC(=O)Nc1ccc(C(F)(F)F)cc1N1CCOCC1,nt,-4,0,-6,44*
C[C@H]1CCCCO[C@H](CN(C)Cc2ccc(C(F)(F)F)cc2)[C@@H](C)CN([C@@H](C)CO)C(=O)c2cc(NC(=O)NC3CCCCC3)ccc2O1,1,-5,-1,66*[16.7 µM],0
CCCNC(=O)N1CC2(CN(Cc3ccc(OC)cc3)C2)c2c(n(C)c3cc(OC)ccc23)[C@@H]1CO,0,nt,3,nt,0
COc1ccc(S(=O)(=O)Nc2ccc3c(c2)C(=O)N([C@@H](C)CO)C[C@H](C)[C@@H](CN(C)S(=O)(=O)c2ccccc2)OCCCC[C@@H](C)O3)cc1,0,7,4,nt,0
COc1ccccc1CNC(=O)COC(=O)CSc1ccc(C)c(C)c1,-1,1,-2,68*,0
Cc1cccc(C(=O)N(Cc2ccco2)c2c(N)n(Cc3ccccc3)c(=O)[nH]c2=O)c1,1,-3,28*,nt,0
O=C1NC[C@@H](CCCCN2C[C@H](Cc3ccc(O)cc3)N(Cc3ccccc3)C(=O)C2=O)N(CCc2ccc(O)cc2)C1=O,0,0,1,57*,0
C[C@H]1CN([C@@H](C)CO)S(=O)(=O)c2ccc(-c3cncnc3)cc2O[C@@H]1CN(C)C(=O)C1CC1,-2,nt,-2,-9[16.7 µM],nt
O=C(CN1C(=O)c2ccccc2S1(=O)=O)c1ccccc1Cl,0,-5,0,83*,0
CCCN(CCC)S(=O)(=O)c1ccc(C(=O)NCc2ccco2)cc1,nt,-1,0,-35,0
Cc1cccc(S(=O)(=O)N2CC[C@@H]3[C@H](CO)Nc4ccc(C5=CCCCC5)cc4[C@@H]32)c1,0,14,1,nt,0
Cc1cccc(-c2nc(CSCC(=O)N3CCN(c4ccccn4)CC3)c(C)o2)c1,nt,nt,nt,89*,nt
CC(C)NS(=O)(=O)c1ccc(OCC(=O)Nc2cccc(F)c2)cc1,1,-25,-3,0,43*
CCN(C[C@H]1[C@H](c2ccccc2)[C@H](CO)N1C(C)=O)C(=O)c1ccccn1,0,104*,0,nt,-1
CCC(O)(CC)C(=O)NN(C(=O)CCl)c1ccccc1,-3,14,nt,61*,0
SMILES,E-sel inducer,S100A4 inh HTS,CFTR F508del cor,HIV Env fusion,FGF22 binding
CC(C)NC(=O)N(C)C[C@H]1Oc2c(NC(=O)NC3CCCCC3)cccc2C(=O)N([C@H](C)CO)C[C@H]1C,0,8,-1,-4[16.7 µM],0
O=C(N/N=C\c1ccccn1)c1ccccc1O,nt,-4,-1,4,44*
CNc1nc2c(c(=O)n(C)c(=O)n2C)n1Cc1ccccc1,nt,nt,nt,69*,nt
CN(C)c1ccnc(Nc2ccccc2)c1C#N,nt,-19,-1,9,0
C[C@@H]1CN([C@@H](C)CO)C(=O)c2cc(C#CC3(O)CCCC3)cnc2O[C@@H]1CN(C)Cc1ccccc1,0,20,-1,-15[16.7 µM],0
O=C1C(=O)N(c2nccs2)C(c2ccccc2F)/C1=C(\O)c1ccc2c(c1)OCCO2 (stereo not given),nt,-6,-4,59*,0
